MT stabilizer: microtubule stabilizers in HeLa cells, primary screen, imaging, high-content imaging; HeLa tubulin immunostaining HCS, 24 h; share of cells brighter than vehicle mean+2SD; % tubulin-high responders, % at 10 µM; actives 0.83% (n = 200,000); AID 2205, 2009;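 active = plate Z-score above 3 for both tubulin-high and condensed-nucleus cell shares, with cell loss under 80%, at 10 µM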;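 also: anti alpha tubulin signal scored within the nucleus-defined area of each cell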
STAT3 inh: IL-6 driven STAT3 reporter inhibitors, primary screen, U3A cells, luciferase, luminescence, MLSCN library | inhibition, % at 5.5 µM | IL-6 STAT3-luciferase reporter; host cell line lacks STAT1 | actives 0.89% (n = 190,000);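 active = inhibition above the mean inhibition across all screened compounds plus 3 SD, cut at about 44% in these data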;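 also: 0% = DMSO only wells and 100% = 100 µM nifuroxazide control wells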
STAT1 blocker: STAT1 signaling inhibitors, primary screen, cell-based, HTS, luciferase reporter | NIH 3T3 STAT1-luciferase reporter, IFN-gamma, luminescence | actives 0.35% (n = 200,000) | inhibition, % at 5.5 µM;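 active = inhibition above a set limit, the mean inhibition across all tested compounds plus 3 SD, cut at about 34% in these data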;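 also: 0% = IFN-gamma with DMSO and 100% = IFN-gamma with 300 µM nifuroxazide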
b-catenin transl: modulators of beta-catenin nuclear translocation, primary screen, imaging, HeLa cells, immunofluorescence, high-content; nuclear translocation activity, % at 5 µM; actives 0.3% (n = 190,000); AID 1665, 2009;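 active = nuclear translocation activity above 50% at 5 µM, with a well cell count of 50 or more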;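 also: per-cell ratio of nuclear to cytoplasmic median beta-catenin stain intensity; plate controls were DMSO negative control for no effect and GSK-3 inhibitor IX positive control for full effect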
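Read-out: Nuclear/cytoplasmic beta-catenin signal ratio, % activation | Assay system: Human HeLa cell line | Times: 24 h compound exposure at 37°C, 5% CO2 | Signal: Fluorescence imaging of beta-catenin antibody stain plus DAPI | Dosing: 5 µM primary, 0.02–20 µM confirmation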
STAT3 act-1: IL-6 driven STAT3 reporter potentiators, primary screen, U3A cells, luciferase, luminescence, MLSCN library. IL-6 STAT3-luciferase reporter; 100% = signal with IL-6 EC80 alone. activation (% of control), % at 5.6 µM. AID 871, 2007. actives 0.91% (n = 190,000);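 active = activation above the screen-wide mean of compound activation plus 3 SD, cut at about 130% in these data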;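 also: 0% = background luminescence of wells with medium and substrate only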
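Test system: STAT3-luciferase reporter U3A cells; Detection: reporter luminescence signal; Times: 1 h compound pre-exposure, 6 h IL-6 stimulation, 37 °C; Benchmarks: IL-6-only high control; Also added: IL-6 stimulus at 33 ng/mL final.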
STAT3 act-2: STAT3 reporter potentiators, retest of hits, confirmation, U3A cells, luciferase, luminescence; shares compounds with STAT3 act-1; IL-6 potentiation; U3A cells lack STAT1; 100 means same as IL-6 alone; potentiation (% of control), % at 5.7 µM; actives 64% (n = 1,200); AID 1267, 2008;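 active = percent activation of the STAT3 luciferase reporter above a set limit taken from the earlier primary screen, cut at about 130% in these data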;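 also: 0% = background signal of medium plus substrate and 100% = median of IL-6 with DMSO wells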
NFkB act 2: NF-kB reporter activators in human cells, counter-screen for STAT3 activator project; AID 1309, 2008; activation (% of control), % at 5.7 µM; NF-kappaB reporter activation; shares compounds with STAT3 act-1; actives 11% (n = 1,200); in the data active = activation above about 120%;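 also: reporter induced by TNF-alpha stimulation; 100% = median of stimulated DMSO wells and 0% = no signal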
STAT1 act: STAT1 reporter activators, IFN-gamma induced, counter-screen for STAT3 activator project, cell-based, NIH 3T3, luciferase luminescence; shares compounds with STAT3 act-1; NIH 3T3 STAT1-luciferase reporter; activation (% of control), % at 5.7 µM; actives 13% (n = 1,200); AID 1318, 2008;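 active = activation above the solvent-only control well mean plus 3 SD, set per screening run, cut at about 120% in these data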;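 also: 100% = IFN-gamma with DMSO median signal so 100% means no change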
* marks the source's active call; other numbers are inactive results. Rows were chosen to be rich in hits. Some 2.4% of all compounds tested hit in one or more screens of this group.

`COc1ccccc1NS(=O)(=O)c1cccc(C(=O)OCC(=O)Nc2cc(C)on2)c1` gave MT stabilizer 2.2, STAT3 inh 1.7, STAT1 blocker 1.7, b-catenin transl 0.9 and STAT3 act-1 101.5.
`CC(C)NC(=O)NC(=O)COC(=O)/C=C/c1ccccc1[N+](=O)[O-]` gave MT stabilizer 2.2, STAT3 inh -54.9, STAT1 blocker 28.8, b-catenin transl -0.8, STAT3 act-1 147.0*, STAT3 act-2 159.1*, NFkB act 2 111.4 and STAT1 act 79.7.
Screening COc1ccccc1N1C(=O)C2CCC(c3ccccc3)CC2C1=O (stereo unspecified) returned MT stabilizer 1.3, STAT3 inh 10.2, STAT1 blocker 6.3, b-catenin transl -2.8 and STAT3 act-1 90.0.
`CN(O)/C=C1\C(=O)Nc2ccccc21` gave MT stabilizer 2.5, STAT3 inh -49.8, STAT1 blocker -2.6, b-catenin transl -1.4, STAT3 act-1 142.4*, STAT3 act-2 114.8, NFkB act 2 98.4 and STAT1 act 103.3.
`Cc1ccc(S(=O)(=O)N2CCCCC2)cc1C(=O)Nc1ccc2cn[nH]c2c1` gave MT stabilizer 2.0, STAT3 inh -48.7, STAT1 blocker 14.7, b-catenin transl -0.7, STAT3 act-1 150.7*, STAT3 act-2 134.9*, NFkB act 2 100.6 and STAT1 act 93.8.
For Cc1ccc(C)n1-c1nccc(-c2cccs2)n1 the results were MT stabilizer 2.5, STAT3 inh -35.2, STAT1 blocker -4.8, STAT3 act-1 139.6*, STAT3 act-2 114.8, NFkB act 2 106.5 and STAT1 act 103.2.
CCCCCCc1cc2cc(S(=O)(=O)c3ccc(F)c(Cl)c3)c(=O)oc2cc1O was read as MT stabilizer 5.3, STAT3 inh -0.5, STAT1 blocker 7.8, b-catenin transl 0.8 and STAT3 act-1 96.2.
For CC(NC(=O)c1cc(COc2ccc3ncccc3c2)on1)c1ccc(F)cc1 (stereo unspecified) the results were b-catenin transl 1.4.
`COc1ccc(OC)c(-c2cnc(OC(C)(C)C)nc2OC(C)(C)C)c1` gave MT stabilizer 8.5, STAT3 inh 0.7, STAT1 blocker 1.3, b-catenin transl -1.0 and STAT3 act-1 99.5.
`NC(=S)N/N=C/c1ccc(-c2ccc(Cl)c(Cl)c2)o1` gave MT stabilizer 5.0, STAT3 inh -102.7, STAT1 blocker -2.4, b-catenin transl 4.7, STAT3 act-1 191.0*, STAT3 act-2 145.3*, NFkB act 2 109.3 and STAT1 act 111.0.
For N#Cc1c(C(F)(F)F)cc(C2CC2)nc1N1CCCC1 the results were MT stabilizer 1.4, STAT3 inh -59.0, STAT1 blocker 10.7, b-catenin transl 3.0, STAT3 act-1 147.6*, STAT3 act-2 121.9, NFkB act 2 101.3 and STAT1 act 98.1.
Screening O=C(O)CC/C(=C\c1cc([N+](=O)[O-])ccc1Cl)c1nc2ccccc2s1 returned MT stabilizer 3.1, STAT3 inh -46.1, STAT1 blocker 14.9, b-catenin transl -0.2, STAT3 act-1 141.6*, STAT3 act-2 146.8*, NFkB act 2 103.2 and STAT1 act 91.9.
Screening O=C(Nc1ccc(S(=O)(=O)N2CCCC2)cc1)c1ccc(OCC2CCCO2)cc1 (stereo unspecified) returned MT stabilizer 3.0, STAT3 inh 39.3, STAT1 blocker 7.3, b-catenin transl -5.9 and STAT3 act-1 69.6.
COc1ccc(/C=N/NC(=O)c2cccnc2)cc1CN1CCc2ccccc2C1 was read as b-catenin transl 0.4.
Screening CCCCCCC(=O)Nc1nc(C)c(-c2csc(Nc3ccc(Cl)cc3)n2)s1 returned MT stabilizer 2.8, STAT3 inh -34.6, STAT1 blocker 20.2, b-catenin transl 6.4, STAT3 act-1 136.0*, STAT3 act-2 126.1, NFkB act 2 108.1 and STAT1 act 93.6.
`O=C(N/N=C/c1ccco1)C1CC1c1ccccc1` (stereo unspecified) gave MT stabilizer 4.3, STAT3 inh -1.4, STAT1 blocker -1.7, b-catenin transl -0.7 and STAT3 act-1 101.9.
`COc1ccc(OCCC(=O)NCCN2CCOCC2)cc1` gave MT stabilizer 4.3, STAT3 inh 3.9, STAT1 blocker -0.1, b-catenin transl -1.8 and STAT3 act-1 100.6.
Cc1ccc(-n2nnnc2SCn2nnc3ccccc3c2=O)cc1 was read as MT stabilizer 1.8, STAT3 inh -5.1, STAT1 blocker -7.1, b-catenin transl 4.7 and STAT3 act-1 108.3.
C/C(=N\NC(=O)COc1ccc(C(C)(C)C)cc1)c1ccc(N2CCOCC2)cc1 was read as MT stabilizer 1.2, STAT3 inh -4.7, STAT1 blocker -2.0, b-catenin transl -2.9 and STAT3 act-1 106.1.
For Cc1cc(C(=O)N2CCc3c([nH]c4ccccc34)C2c2cccc(Cl)c2)nn1C (stereo unspecified) the results were MT stabilizer 3.2, STAT3 inh -53.4, STAT1 blocker 1.2, b-catenin transl -1.2, STAT3 act-1 153.1*, STAT3 act-2 201.7*, NFkB act 2 111.7 and STAT1 act 122.2*.
`COc1cc(C=O)ccc1Oc1nc(Nc2ccc(F)cc2F)nc(N2CCOCC2)n1` gave MT stabilizer 2.8, STAT3 inh 8.5, STAT1 blocker 8.1, b-catenin transl -2.1 and STAT3 act-1 99.9.
O=C(NNC(=O)C(c1ccccc1)c1ccccc1)c1cccs1 was read as MT stabilizer 1.0, STAT3 inh -3.8, STAT1 blocker -2.3, b-catenin transl -1.2 and STAT3 act-1 105.3.
For C#CCOc1ccc(C2C3=C(COC3=O)Nc3cc4c(cc32)OCO4)cc1OC (stereo unspecified) the results were MT stabilizer 1.6, STAT3 inh -42.7, STAT1 blocker -12.5, b-catenin transl 61.0*, STAT3 act-1 142.6*, STAT3 act-2 116.1, NFkB act 2 159.0* and STAT1 act 115.3.
`CCOC(=O)c1[nH]c2ccccc2c1NC(C)=O` gave b-catenin transl -3.2.
`CCNC(=O)CCSc1nnc(-c2ccco2)o1` gave MT stabilizer 1.8, STAT3 inh 1.7, STAT1 blocker 0.1 and STAT3 act-1 98.8.
